Source: ChEMBL document CHEMBL3351384, “Synthesis of pyrazoline-thiazolidinone hybrids with trypanocidal activity” (Eur J Med Chem, 2014)
Values after ≈ are worked out from the molar mass of the structure shown.

How the values were obtained:
[1] = system: Trypanosoma brucei gambiense; test: Anti-trypanosomal activity against Trypanosoma brucei gambiense Feo bloodstream forms assessed as inhibition of parasite growth rate at 1 ug/mL after 72 hrs by resazurin assay; type: functional; conditions: read-out: GI
Summary of the method: (§1)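 Fixed-concentration screen of bloodstream-form Feo parasites, 10⁴ cells per well, cultured in HMI9 with 10% FCS at 37 °C, 5% CO2. Most compounds tested at 50, 10 and 1; some at 100, 20 and 2. Growth measured by resazurin fluorescence at 530 nm. Percent inhibition calculated against untreated wells.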

[2] = system: Trypanosoma brucei gambiense; test: Anti-trypanosomal activity against Trypanosoma brucei gambiense Feo bloodstream forms assessed as inhibition of parasite growth rate at 50 ug/mL after 72 hrs by resazurin assay; type: functional; conditions: read-out: GI; summary of the method: as §1
[3] = system: Trypanosoma brucei gambiense; test: Anti-trypanosomal activity against Trypanosoma brucei gambiense Feo bloodstream forms assessed as inhibition of parasite growth rate at 10 ug/mL after 72 hrs by resazurin assay; type: functional; conditions: read-out: GI; summary of the method: as §1
[4] = system: Trypanosoma brucei gambiense; test: Anti-trypanosomal activity against Trypanosoma brucei gambiense Feo bloodstream forms assessed as inhibition of parasite growth rate after 72 hrs by resazurin assay; type: functional, organism-based
Summary of the method: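 Bloodstream-form Feo parasites in HMI9 with 10% FCS, 37 °C, 5% CO2. Log-phase cells harvested at 3000 × g and used at once. 10⁴ cells per well, with or without inhibitor (stocks in DMSO). Resazurin added and fluorescence read at 530 nm. Inhibition taken against drug-free wells. IC50 from dose–response curves ranging down to 10 ng/ml. Mean ± SD of three independent experiments.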

[5] = system: Trypanosoma cruzi; test: Anti-trypanosomal activity against Trypanosoma cruzi Y; type: functional, organism-based
[6] = system: Trypanosoma brucei rhodesiense; test: Anti-trypanosomal activity against Trypanosoma brucei rhodesiense; type: functional, organism-based
[7] = system: Trypanosoma brucei brucei; test: Anti-trypanosomal activity against Trypanosoma brucei brucei; type: functional, organism-based
[8] = system: Trypanosoma brucei gambiense; test: Anti-trypanosomal activity against Trypanosoma brucei gambiense Feo bloodstream forms assessed as inhibition of parasite growth rate at 20 ug/mL after 72 hrs by resazurin assay; type: functional; conditions: read-out: GI; summary of the method: as §1
[9] = system: Trypanosoma brucei gambiense; test: Anti-trypanosomal activity against Trypanosoma brucei gambiense Feo bloodstream forms assessed as inhibition of parasite growth rate at 2 ug/mL after 72 hrs by resazurin assay; type: functional; conditions: read-out: GI; summary of the method: as §1
[10] = system: Trypanosoma brucei gambiense; test: Anti-trypanosomal activity against Trypanosoma brucei gambiense Feo bloodstream forms assessed as inhibition of parasite growth rate at 100 ug/mL after 72 hrs by resazurin assay; type: functional; conditions: read-out: GI; summary of the method: as §1
[11] = Cytotoxicity against rat L6 cells after 5 days by resazurin assay; type: cell-based
Summary of the method: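 Rat myoblast L-6 cells in RPMI with 25 mM HEPES pH 7.3 and 10% fetal calf serum, 37 °C, 5% CO2. Compounds from DMSO stocks, final DMSO below 1%. Controls received DMSO only. Viability by resazurin conversion, fluorescence at 530 nm excitation and 590 nm emission after a further 4 h. CC50 is the mean ± SD of three independent experiments.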

[12] = Selectivity index, ratio of CC50 for rat L6 cells to IC50 for Trypanosoma brucei gambiense Feo; type: functional
Summary of the method: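 Computed as CC50 (L-6 cells, resazurin) divided by IC50 (T. b. gambiense Feo bloodstream forms, resazurin). Both values are means of three independent experiments.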

[13] = system: Trypanosoma brucei gambiense; test: Potency index, ratio of IC50 for nifurtimox to IC50 for test compound against Trypanosoma brucei gambiense Feo bloodstream forms assessed as inhibition of parasite growth rate after 72 hrs by resazurin assay; type: functional

| Structure (SMILES) | IC50 [4] [µM] | inhibition of growth at 1 µg/mL [1] [%] | inhibition of growth at 50 µg/mL [2] [%] | inhibition of growth at 10 µg/mL [3] [%] | further results |
| --- | --- | --- | --- | --- | --- |
| CCC1SC(N/N=C/CSc2ccccc2)=NC1=O (configuration not stated) |  |  |  |  | IC50 [5]: 0.3 µM |
| CC1=NN(C2=NC(=O)CS2)C(c2ccccc2)C1 (configuration not stated) |  |  |  |  | IC50 [6]: 12 µg/mL (≈ 46.3 µM) |
| COc1ccc(C2CC(c3ccccc3)=NN2C2=NC(=O)S/C2=C\c2ccc([N+](=O)[O-])cc2)cc1 (configuration not stated) |  |  |  |  | IC50 [7]: 3.01 µg/mL (≈ 6.21 µM) |
| COc1ccc(C2CC(c3ccccc3)=NN2/C=C2\SC(=S)NC2=O)cc1 (configuration not stated) | 14.7 | 21.9 | 91.5 | 92.3 |  |
| CN1C(=O)/C(=C/N2N=C(c3ccccc3)CC2c2ccc(Cl)cc2)SC1=S (configuration not stated) |  |  |  |  | inhibition of growth at 20 µg/mL [8]: 42%; inhibition of growth at 2 µg/mL [9]: 8.2%; inhibition of growth at 100 µg/mL [10]: 56% |
| CN1C(=O)/C(=C/N2N=C(c3ccc4ccccc4c3)CC2c2ccc(Cl)cc2)SC1=S (configuration not stated) | > 1 | 97.1 | 97 | 97.2 | CC50 at 120 h [11]: 154 µM |
| COc1ccc(C2CC(c3ccccc3)=NN2/C=C2\SC(=S)N(Cc3ccco3)C2=O)cc1 (configuration not stated) |  | 37.9 | 46.6 | 67.3 |  |
| COc1ccc(C2=NN(/C=C3\SC(=S)N(Cc4ccco4)C3=O)C(c3ccc(OC)cc3)C2)cc1 (configuration not stated) | > 98.9 | 38.7 | 12.8 | 48.2 |  |
| COc1ccc(C2CC(c3ccc4ccccc4c3)=NN2/C=C2\SC(=S)N(Cc3ccco3)C2=O)cc1 (configuration not stated) |  | 19.4 | 54.6 | 32.1 |  |
| O=C1/C(=C/N2N=C(c3ccc4ccccc4c3)CC2c2ccc(Cl)cc2)SC(=S)N1Cc1ccco1 (configuration not stated) |  | 29 | 59.6 | 45.3 |  |
| COc1ccc(C2=NN(/C=C3\SC(=S)N(c4ccc(C)cc4)C3=O)C(c3ccc(OC)cc3)C2)cc1 (configuration not stated) |  | 44.5 | 23.1 | 55.5 |  |
| Cc1ccc(N2C(=O)/C(=C/N3N=C(c4ccccc4)CC3c3ccc(N(C)C)cc3)SC2=S)cc1 (configuration not stated) | > 20.1 | 39.8 | 5.8 | 51.9 |  |
| Cc1ccc(N2C(=O)/C(=C/N3N=C(c4ccc5ccccc5c4)CC3c3ccc(Cl)cc3)SC2=S)cc1 (configuration not stated) | 21.7 | 27.6 | 41.7 | 59.4 |  |
| CC(=O)Oc1cccc(N2C(=O)/C(=C/N3N=C(c4ccc5ccccc5c4)CC3c3ccc(Cl)cc3)SC2=S)c1 (configuration not stated) | 16.5 | 66.7 | 90.6 | 89.9 |  |
| COc1ccc(C2CC(c3ccc4ccccc4c3)=NN2/C=C2\SC(=O)NC2=S)cc1 (configuration not stated) | 18.6 | 19.7 | 87.2 | 74.7 |  |

More lines, main results first:

| IC50 [4] [µM] | Structure (SMILES) | inhibition of growth at 1 µg/mL [1] [%] | inhibition of growth at 50 µg/mL [2] [%] | inhibition of growth at 10 µg/mL [3] [%] | further results |
| --- | --- | --- | --- | --- | --- |
| 3.5 | O=C1NC(=S)/C(=C/N2N=C(c3ccccc3)CC2c2ccccc2O)S1 (configuration not stated) | 61 | 85.8 | 93.3 |  |
| 10.5 | CN(C)c1ccc(C2CC(c3ccccc3)=NN2/C=C2\SC(=S)NC2=O)cc1 (configuration not stated) | 30.2 | 74 | 76.2 |  |
| 13.2 | O=C1NC(=S)S/C1=C\N1N=C(c2ccc3ccccc3c2)CC1c1ccc(F)cc1 (configuration not stated) | 19.9 | 85.4 | 85 |  |
| 0.6 | COc1ccc(C2CC(c3ccc4ccccc4c3)=NN2/C=C2\SC(=S)N(C)C2=O)cc1 (configuration not stated) | 97.2 | 97.1 | 97.2 | CC50 at 120 h [11]: 175 µM; Ratio CC50/IC50 [12]: 292; Ratio IC50 [13]: 6 |
| 1.5 | COc1ccc(C2CC(c3ccccc3)=NN2/C=C2\SC(=S)N(c3ccc(C)cc3)C2=O)cc1 (configuration not stated) | 52.5 | 17.8 | 69.2 |  |
| 2.5 | COc1ccc(C2=NN(/C=C3\SC(=S)N(c4ccc(C)cc4)C3=O)C(c3ccc(Cl)cc3)C2)cc1 (configuration not stated) | 62.8 | 40.2 | 70.4 |  |
| 1.1 | CC(=O)Oc1cccc(N2C(=O)/C(=C/N3N=C(c4ccccc4)CC3c3ccccc3O)SC2=S)c1 (configuration not stated) | 83.1 | 90.9 | 93.8 | CC50 at 120 h [11]: 13.6 µM; Ratio CC50/IC50 [12]: 12.4 |
| 0.7 | COc1ccc(C2=NN(/C=C3\SC(=S)N(c4cccc(OC(C)=O)c4)C3=O)C(c3ccccc3O)C2)cc1 (configuration not stated) | 90.1 | 89.5 | 91.7 | CC50 at 120 h [11]: 40 µM; Ratio CC50/IC50 [12]: 57.1; Ratio IC50 [13]: 6 |
| 10.8 | COc1ccc(C2CC(c3ccccc3)=NN2/C=C2\SC(=S)N(c3cccc(OC(C)=O)c3)C2=O)cc1 (configuration not stated) | 79.3 | 97.2 | 97.5 |  |
| 1.2 | COc1ccc(C2CC(c3ccc4ccccc4c3)=NN2/C=C2\SC(=S)N(c3cccc(OC(C)=O)c3)C2=O)cc1 (configuration not stated) | 87.6 | 94.7 | 95.8 | CC50 at 120 h [11]: > 172 µM; Ratio CC50/IC50 [12]: >143.8 |
| 1.2 | CC(=O)Oc1cccc(N2C(=O)/C(=C/N3N=C(c4ccccc4)CC3c3ccc(N(C)C)cc3)SC2=S)c1 (configuration not stated) | 53.1 | 81.6 | 84.9 | CC50 at 120 h [11]: > 184 µM; Ratio CC50/IC50 [12]: >153.6 |
| 1.9 | CC(=O)Oc1cccc(N2C(=O)/C(=C/N3N=C(c4ccccc4)CC3c3ccc(Cl)cc3)SC2=S)c1 (configuration not stated) | 42.1 | 90.3 | 91.4 |  |
| 4.6 | COc1ccc(C2CC(c3ccccc3)=NN2C(=O)CN/C=C2\SC(=S)N(C)C2=O)cc1 (configuration not stated) | 62.3 | 96.1 | 96.5 |  |
| 2.1 | CN1C(=O)/C(=C/NCC(=O)N2N=C(c3ccc4ccccc4c3)CC2c2ccc(Cl)cc2)SC1=S (configuration not stated) | 52 | 93.5 | 86.9 |  |
| 1.5 | CN1C(=O)/C(=C/NCC(=O)N2N=C(c3ccc4ccccc4c3)CC2c2ccc(F)cc2)SC1=S (configuration not stated) | 46.6 | 95.6 | 94.8 |  |
| 4.4 | CC1CS(=O)(=O)CCN1/N=C/c1ccc([N+](=O)[O-])o1 (configuration not stated) [NIFURTIMOX] |  |  |  | CC50 at 120 h [11]: 78.2 µM; Ratio CC50/IC50 [12]: 17.8 |
